The target of experiment [1] is T1, Okadaic acid binding protein 2.3 (Halichondria okadai) (UniProt B0M1D1).
T1 sequence (whole entry): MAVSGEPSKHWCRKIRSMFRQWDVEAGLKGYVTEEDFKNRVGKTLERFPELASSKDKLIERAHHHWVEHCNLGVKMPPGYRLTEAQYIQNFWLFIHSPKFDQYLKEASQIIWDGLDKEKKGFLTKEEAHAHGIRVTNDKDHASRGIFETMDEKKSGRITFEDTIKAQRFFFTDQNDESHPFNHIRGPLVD
Nature of the experiment: Displacement of [24-3H]OA from Halichondria okadai recombinant OABP 2.3 expressed in Escherichia coli BL21 (DE3) cells.

The next experiment concerns BL21-DE3. Nature of the experiment: Displacement of [24-3H]OA from Halichondria okadai recombinant OABP 2.1 expressed in Escherichia coli BL21 (DE3) cells.
The test system of experiment [2] is P388. Nature of the experiment: Blockade of mitomycin-induced cytotoxicity in mouse P388 cells after 2 days by WST-8 assay in presence of Halichondria okadai recombinant OABP 2.1. It counts as functional, cell-based. Background: Tetrazolium dyes change colour on reduction, which living cells bring about.
Experiment [3] deals with P388. Description: Blockade of okadaic acid-induced cytotoxicity in mouse P388 cells after 2 days by WST-8 assay in presence of Halichondria okadai recombinant OABP 2.1. In kind it is functional, cell-based. The note with it: P388, 48 h. The essentials: (§1)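 P388 cells kept in RPMI 1640 with FBS, penicillin and streptomycin. Cells exposed to 100 nM okadaic acid together with graded concentrations of recombinant OABP for 2 days. WST-8 then added for 4 h; relative viability read as absorbance at 450 nm; EC50 from dose-response.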

The subject of experiment [4] is P388. Nature of the experiment: Blockade of okadaic acid-induced cytotoxicity in mouse P388 cells after 2 days by WST-8 assay in presence of Halichondria okadai recombinant OABP 2.3. It counts as functional, cell-based. To be noted: P388, 48 h. The essentials: as §1

Activity calls are given as the source filed them. The rule behind the calls is not given here.

Take `C=C1[C@@H](O)[C@@H]2O[C@]3(CC[C@H](/C=C/[C@@H](C)[C@@H]4CC(C)=C[C@@]5(O[C@H](C[C@@](C)(O)C(=O)O)CC[C@H]5O)O4)O3)CC[C@H]2O[C@@H]1[C@@H](O)C[C@H](C)[C@H]1O[C@@]2(CC[C@H]1C)OCCC[C@H]2C`: the Activity result (in experiment [1]; in the experiment with BL21-DE3) was “Dose-dependent effect” each time.

Broadly, the EC50 is the concentration at which the effect is half-maximal. With `C=C1[C@@H](O)[C@@H]2O[C@]3(CC[C@H](/C=C/[C@@H](C)[C@@H]4CC(C)=C[C@@]5(O[C@H](C[C@@](C)(O)C(=O)O)CC[C@H]5O)O4)O3)CC[C@H]2O[C@@H]1[C@@H](O)C[C@H](C)[C@H]1O[C@@]2(CCCCO2)CC[C@H]1C` [OKADAIC ACID], the result in the experiment on P388 [2] was inactive. Further, the EC50 is 92 nM with P388 [3] and 87 nM in the experiment on P388 [4]. Moreover, the Activity result (in experiment [1]; in the experiment with BL21-DE3) was “Dose-dependent effect” in each case.

Values taken from ChEMBL document CHEMBL1268890, “Binding of diarrheic shellfish poisoning toxins to okadaic acid binding proteins purified from the sponge Halichondria okadai” (Bioorg Med Chem, 2010).
